This is a sample that favours compounds with a hit; in the whole collection about 12% have one here.
ABCB1 inh – inhibitors of human ABCB1 transporter, ABCG2 counter-screen; P08183; CCRF-Adr cells, JC-1 efflux, flow cytometry; inhibition, % at 6.6 µM; 190,000 compounds, 0.067% hits; in the data active = inhibition above about 40%;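 note: 0% = vehicle and 100% = reference inhibitor; higher value means more JC-1 retained so stronger ABCB1 efflux block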
Lmaj promast – inhibitors of Leishmania major promastigote growth; Leishmania major promastigotes, resazurin fluorescence viability; inhibition, % at 10 µM; 200,000 compounds, 9% hits; in the data active = inhibition above about 50%;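 note: promastigotes grown with compound for 44 hours at 28 °C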
RAM network inh – inhibitors of the yeast RAM network. inhibition, % at 50 µM. 190,000 compounds, 1.8% hits. S. cerevisiae dse1pr::URA3 reporter, 5-FOA growth OD615, 2 d; analog-sensitive cbk1-as2 kinase mutant strain. AID 868;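 active = inhibition above a set limit, 3 SD over mean compound inhibition, cut at about 8.4% in these data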;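 note: 0% = DMSO-only wells with no growth and 100% = 10 µM 1-NA-PP1 full growth; inhibition rescues growth on 5-FOA so higher OD means more RAM inhibition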
WT yeast gro inh – growth inhibition of WT yeast, mitochondrial fusion screen. AID 1362. 190,000 compounds, 2.1% hits. inhibition, % at 10 µM. mitochondrial fusion phenotypic screen, WT strain; in the data active = inhibition above about 58%; tested in S. cerevisiae
ABCG2 inh – human ABCG2 inhibition, ABCB1 as counter-screen; Q9UNQ0; IgMXP3 cells, JC-1 efflux, flow cytometry; inhibition, % at 6.6 µM; 190,000 compounds, 0.1% hits;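 active = inhibition above 80%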;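 note: 0% = DMSO and 100% = nicardipine control wells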
Target sequence (Q9UNQ0 whole entry, looked up): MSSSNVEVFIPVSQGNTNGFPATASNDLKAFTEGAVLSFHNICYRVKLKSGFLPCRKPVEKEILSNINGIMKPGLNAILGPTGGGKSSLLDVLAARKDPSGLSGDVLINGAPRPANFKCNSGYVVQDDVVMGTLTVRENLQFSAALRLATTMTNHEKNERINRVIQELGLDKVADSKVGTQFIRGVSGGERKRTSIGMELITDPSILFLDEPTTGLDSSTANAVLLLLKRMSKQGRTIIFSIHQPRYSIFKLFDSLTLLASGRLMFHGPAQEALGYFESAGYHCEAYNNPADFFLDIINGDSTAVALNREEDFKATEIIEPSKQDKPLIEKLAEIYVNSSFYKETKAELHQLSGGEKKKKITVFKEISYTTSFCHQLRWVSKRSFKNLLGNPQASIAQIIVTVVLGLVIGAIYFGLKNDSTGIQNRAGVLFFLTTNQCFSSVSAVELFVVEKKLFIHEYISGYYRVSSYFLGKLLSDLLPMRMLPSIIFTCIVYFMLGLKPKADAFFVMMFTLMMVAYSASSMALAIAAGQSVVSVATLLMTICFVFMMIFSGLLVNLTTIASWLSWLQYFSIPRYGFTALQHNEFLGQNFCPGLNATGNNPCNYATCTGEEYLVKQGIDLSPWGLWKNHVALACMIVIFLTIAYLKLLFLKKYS
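Assay system – ABCG2 IgMXP3 and barcoded ABCB1 CCRF-Adr cell mix · Input – 3 million cells/mL in well · Reagent – JC-1 fluorescent substrate · Compound – single test compound dose, 6.6 µM final · Timing – 10 min exposure at 25 °C with rotation, no wash · Detection – flow cytometry of retained JC-1 fluorescence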
* = called active by the depositor; . = no result given.

SMILES | ABCB1 inh | Lmaj promast | RAM network inh | WT yeast gro inh | ABCG2 inh
Cc1ccc(OCC(O)CN2CCN(Cc3ccc4c(c3)OCO4)CC2)cc1C (centres undefined) | . | 91* | 1 | 22 | 0
Cc1cc(C(C)(C)C)ccc1OCCOCCN1CCCC1 | 1 | 96* | 0 | 20 | 1
CS/C(=N\N(C)C(N)=O)c1ccccc1 | 0 | 69* | 2 | 21 | 4
CCOc1ccc(S(=O)(=O)N2CCOCC2)cc1[N+](=O)[O-] | 1 | -1 | 1 | 1 | 2
Cc1cc(C)c(NC(=O)c2cc3c(nc4sccn43)s2)c(C)c1 | 3 | 1 | 0 | 75* | 19
COc1ccc(NC(=S)NCc2ccco2)cc1 | 0 | -2 | 0 | -5 | 2
COc1ccc(N2CCN(C(CNC(=O)C(C)(C)C)c3cccnc3)CC2)cc1 (centres undefined) | 2 | 10 | 1 | 3 | 4
CC[n+]1c(/C=C/Nc2ccccc2)oc2ccc(OC)cc21 | 0 | 18 | 1 | 6 | 1
Cc1c(/C=N/NC(=O)c2cccnc2)c2ccccn2c1C(=O)c1ccc(F)cc1 | 5 | 53* | 6 | -2 | 0
Fc1ccc(CCNC(=S)Nc2ccc(F)c(Cl)c2)cc1 | 0 | 12 | -1 | 77* | 0
Cc1cccnc1NC(=O)c1ccccc1-c1ccccc1C(=O)Nc1ncccc1C | 1 | 5 | 0 | -2 | 1
Cc1cc(N)n(Cc2ccc(Cl)cc2)n1 | 1 | 15 | -1 | -16 | 2
Cc1ccc(N2CN(Cc3ccco3)CNC2=S)c(C)c1 | 2 | 49 | 0 | -6 | 22
O=C(CN1CCCC1)Nc1ccc(-c2nc3cc(NC(=O)CN4CCCC4)ccc3o2)cc1 | 0 | 101* | 1 | 24 | 1
Cc1ccc(S(=O)(=O)NC(C)(C)CSc2ccccn2)cc1 | 1 | -1 | 2 | 3 | 5
CCCCN(C)C(=O)c1nc2ccccn2c1CN1CCSCC1 | 0 | -4 | 0 | -8 | 0
Cc1nc2ccccc2nc1OCc1ccc([N+](=O)[O-])cc1 | 1 | -1 | 0 | 10 | 5
CCn1c(COc2ccc3c(c2)OCO3)nnc1SCC(=O)c1ccc(Cl)cc1 | 0 | -7 | 1 | -6 | 4
Cc1ccc(NC(=O)COC(=O)c2cc(C)nc3ccccc23)c([N+](=O)[O-])c1 | 2 | -4 | 1 | -2 | 13
CCn1c(SCC(=O)Nc2cccc(C)n2)nc2c1c(=O)n(C)c(=O)n2C | 5 | 1 | 0 | -12 | 10
CC1CCN(CCCOc2ccc(Cl)cc2Br)CC1 | 0 | 87* | 1 | 27 | 0
CC(C)Cn1[nH]c2c3c(ccc2c1=O)C(=O)c1ccccc1C3=O | 0 | 90* | 2 | 13 | 5
OCCNc1nc2ccccc2n1CCN1CCCCC1 | 3 | -5 | -1 | 10 | 27
CC(C)CNC(=O)c1ccccc1SCC(=O)NC12CC3CC(CC(C3)C1)C2 | 1 | 20 | 1 | 50 | 4
CC(C)NC(=O)NC(=O)COC(=O)c1ccccc1Oc1ccccc1 | 1 | 19 | 0 | 17 | 2
SMILES | ABCB1 inh | Lmaj promast | RAM network inh | WT yeast gro inh | ABCG2 inh
N#Cc1nc(-c2ccco2)oc1NCc1ccc(F)cc1 | 0 | 4 | 4 | 62* | 2
CCCOc1ccc(C(=O)CCN2CCN(C(=O)OCC)CC2)cc1 | 0 | 96* | 0 | -2 | 9
Nn1c(COc2ccc(Cl)cc2)nc2ccccc2c1=O | 1 | 41 | 0 | -2 | 21
COc1ccc(/C=C/C(=O)Nc2ccc3nc4n(c(=O)c3c2)CCCC4)cc1 | -2 | 2 | 2 | 2 | -4
Cc1nn(CCCC(=O)N2CCN(c3ccc(F)cc3)CC2)c(C)c1[N+](=O)[O-] | 1 | 23 | -1 | 2 | 3
O=c1cc(N2CCCCC2)c(-c2ccccc2)nn1Cc1ccccc1Cl | 1 | 38 | 4 | 88* | 4
Cc1cc(C(=O)C[N+]2(C)CCOCC2)c(C)n1-c1ccc(Br)cc1 | 0 | 1 | 2 | 19 | -1
CCOC(=O)/C(=N/O)C1=NC(C)(C)Cc2cc(C)c(C)cc21 | 0 | -4 | 1 | -18 | 0
OC(COc1ccc2c(c1)OCO2)CN1CCc2ccccc2C1 (centres undefined) | -4 | 74* | 1 | 2 | -6
COc1cccc(NC(=S)NNC(=O)C(C)n2nc(C)c([N+](=O)[O-])c2C)c1 (centres undefined) | 0 | -8 | 1 | 3 | 1
CCOC(=O)C1=C(CC)Nc2ccccc2N/C1=N\S(=O)(=O)c1ccc2ccccc2c1 | 0 | 6 | 7 | 72* | -1
COc1cc(C(=O)N(Cc2cc3cc(C)ccc3[nH]c2=O)CC2CCCO2)cc(OC)c1OC (centres undefined) | 0 | 0 | 1 | 12 | 2
CCOC(=O)C1(CC2CCCCO2)CCN(Cc2cn[nH]c2-c2cccc(F)c2)CC1 (centres undefined) | 0 | -2 | 1 | 0 | 0
Fc1ccc(-c2ccnc(=S)[nH]2)cc1 | 0 | 1 | 1 | 14 | 3
CCOC(=O)c1c(NC(=O)c2c(C(=O)O)cccc2[N+](=O)[O-])sc(C)c1C | 0 | -5 | 0 | -5 | 0
O=S(=O)(c1ccc(NC(=S)NCc2ccco2)cc1)N1CCCC1 | 0 | 52* | 4 | -1 | 4
COc1ccc(OC)c(NC(=O)CCN2CCN(c3ccccc3F)CC2)c1 | 3 | 0 | 0 | -4 | 22
CC1CCN(C(=O)c2cc(N3C(=O)C4C5CCC(C5)C4C3=O)ccc2Cl)CC1 (centres undefined) | 0 | -5 | 0 | -20 | 1
C=CCN(c1ccccc1OC)S(=O)(=O)c1cccc(C(=O)OCC(=O)c2c[nH]c3ccccc23)c1 | 0 | 97* | 3 | 5 | 0
COc1cc(/C=N/NC(=O)/C(=C/c2ccccc2)CCO)ccc1O | 1 | -2 | 0 | 6 | 16
CCCN(CC(=O)Nc1cc(Cl)cc(Cl)c1)CC(=O)Nc1ccc(F)c(F)c1F | 1 | 63* | 4 | 73* | 15
O=C(NC(=S)Nc1ccc(Cl)cn1)C12CC3CC(CC(C3)C1)C2 | -3 | 1 | 4 | 73* | -7
COc1cccc(-n2c(SCC(=O)N3c4ccccc4CC3C)nnc2-c2ccco2)c1 (centres undefined) | 4 | 53* | 1 | -14 | 4
CC(C)(C)n1nnnc1C(c1cccnc1)N1CCN(c2ccccc2)CC1 (centres undefined) | 0 | 78* | 1 | 5 | 0
OCCN1CCN(CC(O)COc2ccc(Cl)cc2)CC1 (centres undefined) | 0 | 74* | 0 | -11 | 0
Oc1ccc(Nc2nc(N3CCCC3)c3ccccc3n2)cc1 | 1 | 100* | 2 | 27 | 2
O=C(NCCc1c[nH]c2ccccc12)C(=O)NCC1OCCN1S(=O)(=O)c1ccc(Cl)cc1 (centres undefined) | 2 | 54* | 5 | -6 | 20
